For orientation: inhibition means the relative decrease from the control value, in per cent. What is called IC50 is the concentration that gives 50% inhibition. Usually mortality stands for the share of the test organisms that died.

Values after ≈ are worked out from the molar mass of the structure shown.

The values below come from ChEMBL document CHEMBL4138041, “Synthesis and biological activity evaluation of novel peroxo-bridged derivatives as potential anti-hepatitis B virus agents” (Medchemcomm, 2017).

Series [1] deals with HepG2 2.2.15. As to the kind of experiment: (§1) Cytotoxicity against human HepG2.2.15 cells after 4 days by MTS assay. It is filed as cell-based. The following applies: hepg2 2.2.15, 96 h. The method, boiled down:
(§2)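 HepG2.2.15 cells seeded at 1.0×10^5 cells/mL, grown 24 h at 37 °C in 5% CO2, then exposed to various concentrations (ethanol-dissolved) for 4 days. Medium removed and MTS added for 3 h at 37 °C. Absorbance read at 490 nm. % inhibition = (1 − sample OD/untreated control OD)×100.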
For orientation: Tetrazolium dyes change colour on reduction, which living cells bring about.

Series [2] has as its system Hepatitis B virus. As to the kind of experiment: Antiviral activity against Hepatitis B virus infected in human HepG2.2.15 cells assessed as inhibition of HBsAg secretion at 3.13 ug/ml after 4 days by ELISA relative to control. The series is classed as functional. The following applies: HepG2.2.15, 96 h. The essentials:
(§3)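 HepG2.2.15 cells in DMEM with nonessential amino acids, sodium pyruvate and 10% heat-inactivated FBS, 37 °C, 5% CO2, seeded at 1.0×10^5 cells/mL. Treated at 3.13 µg/mL for 4 or 8 days. Cleared supernatant stored at -20 °C, then HBsAg/HBeAg measured by ELISA, OD 450 nm. % inhibition = (1 − sample OD/untreated control OD)×100.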

The test system of series [3] is Hepatitis B virus. As to the kind of experiment: Antiviral activity against Hepatitis B virus infected in human HepG2.2.15 cells assessed as inhibition of HBeAg secretion at 3.13 ug/ml after 4 days by ELISA relative to control. It is filed as functional. The following applies: HepG2.2.15, 96 h. The essentials:
as §3
On the technique in general: An ELISA detects its analyte on a solid surface through an enzyme-linked reagent.

In series [4] the test system is Hepatitis B virus. The experiment in a line: Antiviral activity against Hepatitis B virus infected in human HepG2.2.15 cells assessed as inhibition of HBsAg secretion at 3.13 ug/ml after 8 days by ELISA relative to control. Particulars: HepG2.2.15, 192 h. It is filed as functional. The essentials:
as §3

Series [5] has as its system Hepatitis B virus. As to the kind of experiment: Antiviral activity against Hepatitis B virus infected in human HepG2.2.15 cells assessed as inhibition of HBeAg secretion at 3.13 ug/ml after 8 days by ELISA relative to control. It is filed as functional. The following applies: HepG2.2.15, 192 h. The method, boiled down: as §3
Series [6] is described as follows: as §1. It is filed as cell-based, HepG2 2.2.15. Particulars: HepG2.2.15 cells, read-out: TC50. The essentials: as §2
In series [7] the test system is Hepatitis B virus. As to the kind of experiment: Antiviral activity against Hepatitis B virus infected in human HepG2.2.15 cells assessed as inhibition of HBsAg secretion after 4 days by ELISA. The series is classed as functional, organism-based. Particulars: HepG2.2.15, 96 h. The method, boiled down: (§4)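 HepG2.2.15 cells kept as monolayers in DMEM with nonessential amino acids, sodium pyruvate and 10% heat-inactivated FBS, 37 °C, 5% CO2. Seeded at 1.0×10^5 cells/mL in 96-well plates and exposed to a range of concentrations (ethanol-dissolved) for 4 or 8 days. Supernatant HBsAg/HBeAg measured by ELISA at 450 nm. % inhibition = (1 − sample OD/untreated control OD)×100.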

Series [8] deals with Hepatitis B virus. As to the kind of experiment: Antiviral activity against Hepatitis B virus infected in human HepG2.2.15 cells assessed as inhibition of HBeAg secretion after 4 days by ELISA. The series is classed as functional, organism-based. Particulars: HepG2.2.15, 96 h. The essentials: as §4
Series [9] deals with Hepatitis B virus. As to the kind of experiment: Antiviral activity against Hepatitis B virus infected in human HepG2.2.15 cells assessed as inhibition of HBsAg secretion after 8 days by ELISA. It is filed as functional, organism-based. Particulars: HepG2.2.15, 192 h. The essentials:
as §4

In series [10] the test system is Hepatitis B virus. The experiment in a line: Antiviral activity against Hepatitis B virus infected in human HepG2.2.15 cells assessed as inhibition of HBeAg secretion after 8 days by ELISA. The series is classed as functional, organism-based. Particulars: HepG2.2.15, 192 h. The method, boiled down: as §4
Series [11] is described as follows: Therapeutic index, ratio of TC50 for human HepG2.2.15 cells to IC50 for Hepatitis B virus infected in human HepG2.2.15 cells assessed as inhibition of HBsAg secretion after 4 days. The series is classed as toxicity, cell-based. The following applies: read-out: TI.
Series [12] in a line: Therapeutic index, ratio of TC50 for human HepG2.2.15 cells to IC50 for Hepatitis B virus infected in human HepG2.2.15 cells assessed as inhibition of HBeAg secretion after 4 days. It is filed as toxicity, cell-based. Particulars: read-out: TI.
A short description of series [13]: Therapeutic index, ratio of TC50 for human HepG2.2.15 cells to IC50 for Hepatitis B virus infected in human HepG2.2.15 cells assessed as inhibition of HBsAg secretion after 8 days. The series is classed as toxicity, cell-based. Particulars: read-out: TI.
Series [14] is described as follows: Therapeutic index, ratio of TC50 for human HepG2.2.15 cells to IC50 for Hepatitis B virus infected in human HepG2.2.15 cells assessed as inhibition of HBeAg secretion after 8 days. It is filed as toxicity, cell-based. The following applies: read-out: TI.
Series [15] is described as follows: Acute toxicity in ICR mouse assessed as mortality rate at 1000 mg/kg, ip measured up to 14 days relative to control. It is filed as organism-based. Particulars: in vivo. The essentials: (§5)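 Kunming mice of both sexes, 18-22 g, six groups of six matched for weight and size, single intraperitoneal injection at 56, 178, 350, 422, 750 or 1000 mg/kg. General behaviour observed at 1, 4 and 24 h, then followed up to 14 days for behaviour, toxic effects and mortality. LD50 with 95% confidence interval derived from the dose groups.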

Series [16] can be described thus: Acute toxicity in ICR mouse assessed as mortality rate at 750 mg/kg, ip measured up to 14 days relative to control. The series is classed as organism-based. The following applies: in vivo. The essentials:
as §5

A short description of series [17]: Acute toxicity in ICR mouse assessed as mortality rate at 422 mg/kg, ip measured up to 14 days relative to control. The series is classed as organism-based. The following applies: in vivo. The essentials: as §5
The nature of series [18]: Acute toxicity in ICR mouse assessed as mortality rate at 178 mg/kg, ip measured up to 14 days relative to control. It is filed as organism-based. Particulars: in vivo. The method, boiled down:
as §5

Consider `CC(C)CCC[C@@H](C)[C@H]1CC[C@@H]2[C@]1(C)CC[C@H]1[C@]23C=C[C@@]2(C[C@@H](O)CC[C@]12C)OO3`, for which the Activity entry in [1] was “Dose-dependent effect”. Also, the inhibition at 3.13 µg/mL in series [2] amounted to 1.2%; in series [3], 1.35%; in [4] it was 1.56%; in series [5], 2.55%.
Regarding `CC(C)CCC[C@@H](C)[C@H]1CC[C@@H]2[C@]1(C)CC[C@H]1[C@]23C=C[C@@]2(CC(=O)CC[C@]12C)OO3`, the CC50 at 96 h in series [6] is 10.2 µg/mL (≈ 24.7 µM). In addition, the Activity result in [1] was “Dose-dependent effect”. Further, the inhibition at 3.13 µg/mL came out at 72.3% in series [2], 54.1% in series [3], 77.5% in [4] and 58.7% in series [5]. The IC50 was determined as 1.78 µg/mL (≈ 4.29 µM) in series [7], 1.86 µg/mL (≈ 4.49 µM) in series [8], 2.59 µg/mL (≈ 6.25 µM) in [9] and 2.95 µg/mL (≈ 7.11 µM) in series [10]. Besides, the selectivity ratio at 96 h amounted to 5.79 in [11] and 5.51 in series [12]. For the same molecule, the selectivity ratio at 192 h in series [13] turned out to be 3.4; in series [14], 3.47. In addition, the mortality at 336 h in [15] amounted to 100%; in series [16] it was 100%; in series [17], 67%; in series [18] it was 0%.
As to `CCC(CC[C@@H](C)[C@H]1CC[C@@H]2[C@]1(C)CC[C@H]1[C@]23C=C[C@@]2(CC(=O)CC[C@]12C)OO3)C(C)C` (some centres not stated), in series [1], the Activity entry is “Dose-dependent effect”. The inhibition at 3.13 µg/mL in [2] amounted to 1.91%; in series [3] it was 3.28%; in [4], 5.7%; in series [5] it was 2.36%.
With `CCC(CC[C@@H](C)[C@H]1CC[C@@H]2[C@]1(C)CC[C@H]1[C@]23C=C[C@@]2(C[C@@H](OC(C)=O)CC[C@]12C)OO3)C(C)C` (some centres not stated), the Activity entry in [1] is recorded as “Dose-dependent effect”. The inhibition at 3.13 µg/mL in series [2] is 26.7%; in series [3], 25.6%; in series [4] it was 28.8%; in series [5] it was 25.8%.
For `CC(=O)O[C@H]1CC[C@]2(C)[C@H]3CC[C@]4(C)[C@@H]([C@H](C)CCCC(C)C)CC[C@H]4[C@@]34C=C[C@@]2(C1)OO4`, the Activity entry in series [1] is given as “Dose-dependent effect”. For the same molecule, the inhibition at 3.13 µg/mL in [2] was 13%; in [3], 3.51%; in series [4], 13.8%; in series [5], 7.56%.
Consider `CCC(CC[C@@H](C)[C@H]1CC[C@@H]2[C@]1(C)CC[C@H]1[C@]23C=C[C@@]2(C[C@@H](O)CC[C@]12C)OO3)C(C)C` (some centres not stated), for which the Activity result in [1] is “Dose-dependent effect”. Further, the inhibition at 3.13 µg/mL came to 19% in series [2], 2.88% in series [3], 20% in series [4] and 10.3% in [5].
Take `Nc1ccn([C@H]2CS[C@@H](CO)O2)c(=O)n1`: the inhibition at 3.13 µg/mL in series [2] is 5.68%; in series [3] it was 4.94%; in series [4], -0.44%; in series [5] it was -9.22%.
